Data taken from ChEMBL document CHEMBL1142973, “Enzymatically activated cycloSal-d4T-monophosphates: The third generation of cycloSal-pronucleotides” (J Med Chem, 2007).

Tests used:
[1] = test system: Human immunodeficiency virus 2; experiment: Antiviral activity against HIV2 ROD in CEM/TK- cells; format: functional, organism-based; settings: Human immunodeficiency virus 2, ROD
Method in brief: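 Thymidine kinase-deficient CEM/TK- cells at 4 × 10^5 cells/mL infected with HIV-2 (ROD, MT-4-grown stock) at ~100 CCID50/mL; mixed 1:1 with compound dilutions; giant cell formation scored microscopically after 4-5 days. EC50 as means of two to three independent experiments.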

[2] = test system: Human immunodeficiency virus 2; experiment: Antiviral activity against HIV2 ROD in CEM/0 cells; format: functional, organism-based; settings: Human immunodeficiency virus 2, ROD, CCRF-CEM
Method in brief: (§1)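 CEM/0 cells at 4 × 10^5 cells/mL infected with HIV (HIV-1, or HIV-2 strain ROD) at ~100 CCID50 per mL; virus stocks from infected MT-4 cell supernatants. Mixed 1:1 with compound dilutions, 4-5 days; giant cell formation scored microscopically. EC50, means of two to three independent experiments.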

[3] = test system: Human immunodeficiency virus 1; experiment: Antiviral activity against HIV1 in CEM/0 cells; format: functional, organism-based; settings: Human immunodeficiency virus 1, CCRF-CEM; method in brief: as §1
[4] = Hydrolysis half life in human serum at pH 6.8; format: ADME, cell-free
Method in brief: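 Incubation in human serum pooled from hospital blood samples, pH 6.8, without acetic acid stop; products analysed by HPLC; half-life determined.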

[5] = Hydrolysis half life in CEM cell extracts at pH 6.9; format: ADME; settings: human, CEM (CCRF-CEM) cell extracts
[6] = Hydrolysis half life in […]/FCS medium at pH 7.6; format: ADME; settings: cattle, […]/FCS culture medium
Method in brief: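 Incubated in RPMI-1640 culture medium with 10% heat-inactivated fetal calf serum, pH 7.6; cleavage products followed by HPLC to derive half-lives.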

[7] = Chemical stability in phosphate buffer at pH 7.3; format: physicochemical
Method in brief: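 Triesters incubated in aqueous 25 mM phosphate buffer, pH 7.3; hydrolysis products (d4TMP, salicyl alcohol) followed by HPLC to give half-lives.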

CC(=O)OC(OC(C)=O)c1cc2c(c(C(C)(C)C)c1)OP(=O)(OC[C@@H]1C=C[C@H](n3cc(C)c(=O)[nH]c3=O)O1)OC2 (stereo partly specified) gave an EC50 [1] of 3 µM, an EC50 [2] of 750 nM and an EC50 [3] of 320 nM. For the same compound, the half-life [4] was 522 min, the half-life [5] was 7.2 min and the half-life [6] was 282 min. It also gave a half-life [7] of 420 min.

With Cc1cn([C@H]2C=C[C@@H](CO)O2)c(=O)[nH]c1=O [STAVUDINE] the EC50 [1] was 47.5 µM, the EC50 [2] was 630 nM and the EC50 [3] was 480 nM.

Work on Cc1cn([C@H]2C=C[C@@H](COP3(=O)OCc4cc(C=O)cc(C(C)(C)C)c4O3)O2)c(=O)[nH]c1=O (stereo partly specified) yielded an EC50 [1] of 17.5 µM, an EC50 [2] of 600 nM and an EC50 [3] of 450 nM. It also gave a half-life [7] of 57 min.

For Cc1cn([C@H]2C=C[C@@H](COP3(=O)OCc4cc(Br)ccc4O3)O2)c(=O)[nH]c1=O (stereo partly specified), the EC50 [1] was 15 µM, the EC50 [2] was 260 nM and the EC50 [3] was 140 nM. It also gave a half-life [7] of 52.8 min.

In the case of Cc1cn([C@H]2C=C[C@@H](COP3(=O)OCc4cc(C=O)ccc4O3)O2)c(=O)[nH]c1=O (stereo partly specified), the EC50 [1] is reported as 5 µM, the EC50 [2] is reported as 150 nM and the EC50 [3] is reported as 410 nM. It also gave a half-life [7] of 10.8 min.

CC(=O)OC(OC(C)=O)c1cc(C)c2c(c1)COP(=O)(OC[C@@H]1C=C[C@H](n3cc(C)c(=O)[nH]c3=O)O1)O2 (stereo partly specified) gave a half-life [4] of 216 min, a half-life [5] of 4.8 min and a half-life [6] of 90 min. For the same compound, the half-life [7] was 138 min.

CC(=O)OC(OC(C)=O)c1ccc2c(c1)COP(=O)(OC[C@@H]1C=C[C@H](n3cc(C)c(=O)[nH]c3=O)O1)O2 (stereo partly specified) showed an EC50 [1] of 10.5 µM, an EC50 [2] of 400 nM and an EC50 [3] of 420 nM. The half-life [4] was 90 min, the half-life [5] was 4.8 min and the half-life [6] was 54 min. For the same compound, the half-life [7] was 72 min.

With Cc1cn([C@H]2C=C[C@@H](COP3(=O)OCc4cccc(C(C)(C)C)c4O3)O2)c(=O)[nH]c1=O (stereo partly specified) the EC50 [1] was 0.33 µM, the EC50 [2] was 650 nM and the EC50 [3] was 180 nM. The half-life [7] was 4380 min.

With Cc1cn([C@H]2C=C[C@@H](COP3(=O)OCc4cc([N+](=O)[O-])ccc4O3)O2)c(=O)[nH]c1=O (stereo partly specified) the EC50 [1] was 40 µM, the EC50 [2] was 400 nM and the EC50 [3] was 290 nM.

For Cc1cccc2c1OP(=O)(OC[C@@H]1C=C[C@H](n3cc(C)c(=O)[nH]c3=O)O1)OC2 (stereo partly specified), the EC50 [1] was 0.05 µM, the EC50 [2] was 70 nM and the EC50 [3] was 60 nM. For the same compound, the half-life [5] was 870 min and the half-life [7] was 1050 min.

For Cc1cn([C@H]2C=C[C@@H](COP3(=O)OCc4cc(CCC(=O)OCOC(=O)C(C)(C)C)ccc4O3)O2)c(=O)[nH]c1=O (stereo partly specified), the EC50 [1] was 0.7 µM, the EC50 [2] was 330 nM and the EC50 [3] was 230 nM. For the same compound, the half-life [5] was 22.8 min and the half-life [7] was 336 min.

For Cc1cn([C@H]2C=C[C@@H](COP3(=O)OCc4cc(CCC(=O)OCOC(=O)C(C)C)ccc4O3)O2)c(=O)[nH]c1=O (stereo partly specified), the EC50 [1] was 1.73 µM, the EC50 [2] was 600 nM and the EC50 [3] was 260 nM. For the same compound, the half-life [5] was 54 min and the half-life [7] was 234 min.

Compound Cc1cc(C=O)cc2c1OP(=O)(OC[C@@H]1C=C[C@H](n3cc(C)c(=O)[nH]c3=O)O1)OC2 (stereo partly specified) has a half-life [7] of 21 min.
